# From PubChem BioAssay
# Only some compounds are listed: those with a hit (about 2.9% of all), similar ones and a draw of the others.
# Kir21 inh – Kir2.1 (mouse) channel inhibition | P35561 | HEK293-Kir2.1, FluxOR thallium flux fluorescence; stronger effect = lower value | B-score at 10 µM | 0.85% of 310,000 active | AID 1672;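 active = fluorescence ratio B-score at or below minus 3 SD of library scores, with starting-brightness B-score within 2 SD, cut at about -4.2 in these data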;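 also: channel flux triggered by added potassium and thallium sulfate stimulus; B-score of peak minus minimum fluorescence over baseline after thallium stimulus; more negative B-score means stronger Kir2.1 block with less thallium influx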
# TRPC6 inhibitor – inhibitors of mouse TRPC6 channel; 1.1% of 310,000 active; HEK293-TRPC6, membrane potential dye, ACh-evoked depolarization; stronger effect = lower value; B-score at 10 µM; AID 2553; Q61143;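 active = B-score under library mean minus 3 SD, initial fluorescence not abnormally high, positive integrated signal ratio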;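 also: B-score derived from integrated fluorescence ratio over the kinetic read; more negative B-score means stronger inhibition of depolarization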
# TRPC6 activator – activators of mouse TRPC6 channel. HEK293-TRPC6 membrane potential dye fluorescence; stronger effect = higher value. Q61143. 0.13% of 310,000 active. B-score at 10 µM;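 active = B-score of the integrated fluorescence ratio above library mean plus 3 SD, and starting fluorescence ratio within library mean plus 5 SD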;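 also: higher score means more depolarization so channel activation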
# TRPC4 potent – allosteric potentiators of mouse TRPC4 channel; AID 2227; 0.42% of 310,000 active; B-score at 10 µM; HEK293 TRPC4beta/mu-opioid, DAMGO EC20, Fluo-4 Ca2+ flux; stronger effect = higher value;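 active = B-score of calcium response area above 5 SD of library B-scores, with initial fluorescence ratio within 5 SD of library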;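 also: B-score of integrated fluorescence ratio over time as area under calcium response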
# Target sequence (Q9QUQ5 whole entry, looked up): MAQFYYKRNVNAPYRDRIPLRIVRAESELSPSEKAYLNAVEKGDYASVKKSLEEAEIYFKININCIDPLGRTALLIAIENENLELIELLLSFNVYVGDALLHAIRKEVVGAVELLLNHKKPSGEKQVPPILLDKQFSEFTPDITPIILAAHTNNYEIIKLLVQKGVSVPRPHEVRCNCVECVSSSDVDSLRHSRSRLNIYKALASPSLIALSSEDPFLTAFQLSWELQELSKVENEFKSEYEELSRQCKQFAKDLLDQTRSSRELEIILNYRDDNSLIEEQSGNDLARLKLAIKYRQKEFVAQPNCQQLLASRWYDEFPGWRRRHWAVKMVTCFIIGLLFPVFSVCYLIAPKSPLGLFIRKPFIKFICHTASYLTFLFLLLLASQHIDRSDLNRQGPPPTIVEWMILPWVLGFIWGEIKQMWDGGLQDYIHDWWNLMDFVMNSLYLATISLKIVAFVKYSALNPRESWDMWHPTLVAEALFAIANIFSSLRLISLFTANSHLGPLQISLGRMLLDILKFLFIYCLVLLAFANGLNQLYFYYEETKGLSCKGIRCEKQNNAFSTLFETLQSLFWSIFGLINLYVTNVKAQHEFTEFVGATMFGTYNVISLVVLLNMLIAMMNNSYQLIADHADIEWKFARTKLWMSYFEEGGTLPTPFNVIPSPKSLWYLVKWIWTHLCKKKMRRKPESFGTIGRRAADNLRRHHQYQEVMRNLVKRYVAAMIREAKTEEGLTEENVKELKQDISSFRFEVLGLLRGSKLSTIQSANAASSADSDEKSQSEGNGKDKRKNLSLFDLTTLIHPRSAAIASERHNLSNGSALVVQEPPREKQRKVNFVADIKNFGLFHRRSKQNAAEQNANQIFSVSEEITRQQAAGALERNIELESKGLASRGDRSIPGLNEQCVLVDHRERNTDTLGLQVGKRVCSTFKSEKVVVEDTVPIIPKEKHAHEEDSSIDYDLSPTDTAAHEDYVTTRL
# TRPC4 act – activators of mouse TRPC4 channel; AID 2237; B-score at 10 µM; Q9QUQ5; HEK293 TRPC4beta/mu-opioid, Fluo4 calcium fluorescence; stronger effect = higher value; 0.49% of 310,000 active;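 active = B-score above 5 SD of library B-scores, and initial fluorescence ratio not above library mean plus 5 SD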;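 also: positive B-score marks a calcium rise read as TRPC4 activation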
#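 System – HEK293 cells stably co-expressing mouse TRPC4beta and mu-opioid receptor · Signal – Fluo4 calcium-sensitive dye fluorescence, kinetic, 1 Hz baseline · Benchmarks – buffer (low) and maximal DAMGO (high) · Read-out – B score of integrated fluorescence ratio per well · Incubation – dye loading 45 min room temperature, 110 s kinetic read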
# TRPC4 inh – inhibitors of mouse TRPC4 channel. Q9QUQ5. 0.39% of 300,000 active. HEK293 TRPC4beta/mu-opioid, DAMGO-evoked Fluo4 calcium flux; stronger effect = lower value. B-score at 10 µM. AID 2247;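 active = B-score over 3 SD under the library average, no early fluorescence shift, positive overall ratio signal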
#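 Assay system: Stable TRPC4beta/mu-opioid receptor HEK293 cells | Reagent: DAMGO in two steps, submaximal then maximal | Compound dosing: Single concentration per test compound | Signal: Fluo4 Ca2+ flux fluorescence | Evaluation: Per-well B score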
# Numbers without * were called inactive; i = inactive.
SMILES,Kir21 inh,TRPC6 inhibitor,TRPC6 activator,TRPC4 potent,TRPC4 act,TRPC4 inh
CCc1cc(/C(Cc2csc(C)n2)=N/O)c(O)cc1O,-4.43*,i,i,i,i,i
CCCNC(=O)C(=O)NCc1ccccn1,0.01,i,i,i,i,i
CCC(C)NC(=O)CSc1n[nH]c(-c2cc(Cl)ccc2OC)n1 (configuration not stated),-0.01,i,i,i,i,i
O=C(CC(Nc1ccccc1)c1ccc(F)cc1)c1ccccc1 (configuration not stated),-5.52*,i,i,i,i,i
CN1CCN(c2ccc(CNS(=O)(=O)c3ccsc3)cc2)CC1,-1.27,i,i,22*,i,i
N/N=C(\c1ccccc1)c1cc(Cl)ccc1N,-0.58,i,i,i,i,i
CSCC[C@@H](C(=O)NCc1cccs1)N1Cc2ccccc2C1=O,0.78,i,i,i,i,i
CCSc1ncc(/C=N/Nc2ccc(F)cc2)n1C,2.33,i,i,i,i,i
CCOCCCNC(=O)CN1C(=O)COc2ccc(S(=O)(=O)N3CCC(C)CC3)cc21,0.81,i,i,i,i,i
O=[N+]([O-])c1cc(S(=O)(=O)Nc2ccccc2)ccc1N1CCN(c2ccc(O)cc2)CC1,1.81,i,i,i,i,i
Cc1nccn1CCN(C)Cc1cn(Cc2ccccc2)nc1-c1ccc2c(c1)OCO2,-5.48*,i,i,i,i,i
O=c1[nH]ncc(N2CCCCC2)c1Cl,1.08,i,i,i,i,i
COC(=O)c1ccc(/C=N/N2CCN(Cc3ccc(C)cc3C)CC2)cc1,0.19,i,i,16*,i,i
O=C(COc1ccc(C(=O)c2ccccc2)cc1)NCc1ccc(F)cc1,-2.33,i,i,i,i,i
CN1CCN(C(c2cccc(Cl)c2)c2ccccc2Cl)CC1 (configuration not stated),-4.4*,i,i,i,i,i
CCOC(=O)C1(CC2CC2)CCN(Cc2ccc3cccc(F)c3n2)CC1,-3.2,i,i,i,45*,-8*
CCC(=O)c1ccc(N2CCN(C(=O)c3ccccc3F)CC2)c(F)c1,0.73,i,i,i,i,i
CC(=O)c1ccc(N2CCN(CC(O)COC(c3ccccc3)c3ccccc3C)CC2)cc1 (configuration not stated),0.33,i,i,12*,i,i
CCOc1ccccc1C(=O)N(CN1CCCC1=O)c1cccc(Cl)c1,-1.83,i,i,i,46*,i
CN1CCC(=C2c3ccccc3CCc3sccc32)CC1,-1.07,-6.65*,i,i,i,i
Cn1c(N/N=C/c2c[nH]c3ccccc23)nc2ccccc21,-5.21*,i,i,i,i,i
Cc1ccc(NC(=S)N=Nc2c(O)n(C)c3ccc(S(=O)(=O)N4CCOCC4)cc23)cc1,0.44,i,i,i,i,i
COc1ccccc1C(C)NCC(=O)NCc1ccc(C)cc1 (configuration not stated),-0.18,i,i,i,i,i
CN(C)CCOC(=O)C12CC3(C)CC(C)(CC(C)(C3)C1)C2,-1.98,i,i,i,46*,i
COc1ccc(Sc2ccccc2CN(C)C)cc1OC,-1.99,i,i,i,i,i
SMILES,Kir21 inh,TRPC6 inhibitor,TRPC6 activator,TRPC4 potent,TRPC4 act,TRPC4 inh
COc1ccc(OCc2n(CC(=O)OC3CC(C)CCC3C(C)C)c3ccccc3[n+]2C)cc1 (configuration not stated),-9.86*,i,i,i,i,i
Cc1cc(Br)c(NC(=O)CN(C)CCOc2ccccc2)c(Br)c1,-4.66,i,i,i,i,-6*
CN(CCC(=O)Nc1ccc(Cl)cc1)Cc1ccccc1,-1.73,i,i,i,126*,i
CCOc1ccc(CN2CCN(C(=O)c3ccccc3)CC2)cc1,-0.22,i,i,i,i,-7*
FC(F)C(F)(F)c1cc(-c2ccc(Cl)cc2)n[nH]1,1.07,i,i,i,50*,i
CCn1cc(C(=O)O)c(=O)c2cc(F)c(N3CCN(S(=O)(=O)c4ccc(NC(C)=O)cc4)CC3)cc21,0.72,i,i,i,i,i
Cc1ccc(/C=C/C(=O)NC(=S)N2CCN(c3ccc(F)cc3)CC2)cc1,0.95,i,i,i,i,i
CCOc1cc(/C=C2\CN(CC)C/C(=C\c3ccc(O)c(OCC)c3)C2=O)ccc1O,-0.23,i,i,17*,i,i
CC(C)NC(=O)c1cc(-c2cccs2)on1,-2.19,i,i,i,i,i
O=C(c1cc2c(s1)CCC2)N1C(=O)c2ccccc2S1(=O)=O,-0.27,i,i,i,i,i
CN(C)C(CNC(=O)Cc1cccc(C(F)(F)F)c1)c1ccccc1 (configuration not stated),-0.21,i,i,i,161*,-7*
Cc1cccn2c(=O)c3cc(C(N)=S)c(=N)n(CCCN4CCOCC4)c3nc12,-0.33,i,i,i,i,i
CCOc1ccc(-n2ccnc2SCC(=O)N2CCCc3ccccc32)cc1,-6.74*,i,i,i,i,i
CCC(=O)c1ccc(N2CCN(C(=O)c3ccccc3Br)CC2)c(F)c1,-1.24,i,i,28*,i,i
CC(=O)Nc1cccc(-c2csc(Nc3ccc(C)cn3)n2)c1,0.19,i,i,i,i,i
CN1CCCC1CCNC1C2CC3CC(C2)CC1C3 (configuration not stated),-4.68*,i,i,i,i,i
Cc1cc(N2CCCN(C)CC2)nc2cc(Cl)ccc12,-4.6*,i,i,13*,i,i
CCN1CCCC1CNCc1cccc(OC)c1OCc1ccc(F)cc1 (configuration not stated),-1.2,i,i,i,58*,i
Cc1c(NC(=O)Nc2ccccc2[N+](=O)[O-])c(=O)n(-c2ccccc2)n1C,-0.63,i,i,i,i,i
CCOc1ccccc1NC(=O)c1ccccc1-c1ccccc1,-4.85*,i,i,i,i,i
CN(CCC(=O)Nc1ccc2c(c1)OCO2)Cc1ccccc1,0.78,i,i,i,53*,i
COc1ccccc1/C=N/Nc1cc(C)nc2ccc(C)cc12,-0.62,i,i,i,i,i
Cc1cc(N2CCCC2)c(F)cc1/C=C\[N+](=O)[O-],-7.7*,i,i,i,i,i
